{"source": "paper PMC4212793", "about": "(ACS Nano, 2014)", "key": {"mESC-CMs": {"test_system": "mESC-CMs", "assay": "Mouse myocardial infarction model, engraftment of DiI-labelled mESC-CMs", "type": "in vivo, athymic nude mice (Foxn1nu)", "settings": "heart sections 4 weeks after MI; p < 0.05; N = 3", "outline": "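Male athymic nude mice (Foxn1nu) underwent MI by left anterior descending coronary artery ligation. Immediately after surgery, 2 × 105 CM-DiI-prelabelled mESC-derived CMs from one differentiation batch, alone or encapsulated in test gel, were injected intramyocardially through 30 G needles at two border-zone sites. PBS and gel-only groups served as controls. Frozen OCT heart sections were fixed in 4% paraformaldehyde before imaging.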"}, "[1]": {"test_system": "neonatal rat cardiomyocytes (NRCMs)", "assay": "Cytoprotection against H2O2 oxidative stress, Live/Dead staining", "type": "cell-based", "settings": "H2O2 200 μM, 2 h; p < 0.001; N = 3"}, "[2]": {"settings": "PA-RGDS self-assembled under similar conditions; cited from earlier work"}}, "data": [{"substance": "C16-GTAGLIGQRGDS [PA-RGDS]", "values": [{"measurement": "number of engrafted DiI-positive mESC-CMs at 4 weeks compared to mESC-CMs only", "setting": "mESC-CMs", "value": "significantly higher"}, {"measurement": "viability after H2O2 (Live/Dead staining) compared to NRCMs without encapsulation", "setting": "[1]", "value": "significantly improved viability"}, {"measurement": "storage modulus (G′)", "setting": "[2]", "value": "around 100 Pa"}]}]}
